Measurements as given in ChEMBL document CHEMBL5696442, “Discovery of type II inhibitors of TGFβ-activated kinase 1 (TAK1) and mitogen-activated protein kinase kinase kinase kinase 2 (MAP4K2)” (J Med Chem, 2015).

How the values were obtained:
Type in all cases: cell-based
[1] = biological target: Tyrosine-protein kinase ABL1 (Homo sapiens, UniProt P00519); assay: Inhibition of ABL ACT labeling site in human A-375 cells at 5 uM by KiNativ Profiling analysis relative to control
Procedure, shortened: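 Intact A375 melanoma cells were treated with compound at 5 or 0.5 μM, then lysed. Lysate kinases were labeled with a lysine-reactive ATP or ADP-biotin probe (KiNativ). Inhibition is read as protection of each kinase labeling site from probe labeling.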

[2] = biological target: T1, Serine/threonine-protein kinase TAO2 (Homo sapiens) (UniProt Q9UL54); assay: Inhibition of TAO2 Lys2 labeling site in human A-375 cells at 0.5 uM by KiNativ Profiling analysis relative to control
T1 sequence (whole entry): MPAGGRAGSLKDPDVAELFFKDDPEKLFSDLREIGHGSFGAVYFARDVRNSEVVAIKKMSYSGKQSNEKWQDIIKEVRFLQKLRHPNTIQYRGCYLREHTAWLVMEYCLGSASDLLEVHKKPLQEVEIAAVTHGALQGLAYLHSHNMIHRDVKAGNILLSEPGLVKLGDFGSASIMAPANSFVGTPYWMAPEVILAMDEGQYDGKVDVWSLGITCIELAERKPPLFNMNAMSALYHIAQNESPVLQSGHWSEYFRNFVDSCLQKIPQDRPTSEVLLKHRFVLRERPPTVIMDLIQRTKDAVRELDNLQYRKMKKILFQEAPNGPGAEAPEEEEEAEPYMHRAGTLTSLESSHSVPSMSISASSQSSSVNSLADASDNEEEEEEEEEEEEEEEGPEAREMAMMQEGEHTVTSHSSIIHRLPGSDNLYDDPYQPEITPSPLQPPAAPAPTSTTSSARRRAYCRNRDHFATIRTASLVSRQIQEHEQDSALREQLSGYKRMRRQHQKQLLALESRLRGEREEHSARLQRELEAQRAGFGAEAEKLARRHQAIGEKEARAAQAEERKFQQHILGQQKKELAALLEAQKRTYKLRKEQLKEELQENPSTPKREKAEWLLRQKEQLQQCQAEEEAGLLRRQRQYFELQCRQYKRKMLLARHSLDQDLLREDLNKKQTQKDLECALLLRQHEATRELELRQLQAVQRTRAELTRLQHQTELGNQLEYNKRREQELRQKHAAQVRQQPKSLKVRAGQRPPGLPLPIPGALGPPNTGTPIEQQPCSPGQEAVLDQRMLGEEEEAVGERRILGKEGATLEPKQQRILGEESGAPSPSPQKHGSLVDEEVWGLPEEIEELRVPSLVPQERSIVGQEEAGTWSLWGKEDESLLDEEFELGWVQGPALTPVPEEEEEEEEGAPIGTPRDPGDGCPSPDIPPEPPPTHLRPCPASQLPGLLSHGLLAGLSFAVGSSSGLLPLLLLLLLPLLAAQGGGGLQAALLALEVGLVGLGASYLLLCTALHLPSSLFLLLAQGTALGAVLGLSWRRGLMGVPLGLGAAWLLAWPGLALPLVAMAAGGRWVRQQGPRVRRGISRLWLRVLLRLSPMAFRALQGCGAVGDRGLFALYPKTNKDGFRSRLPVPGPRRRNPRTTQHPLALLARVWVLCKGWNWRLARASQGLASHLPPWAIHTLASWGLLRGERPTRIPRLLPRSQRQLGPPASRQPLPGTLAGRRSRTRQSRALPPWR

[3] = biological target: Serine/threonine-protein kinase 26 (Homo sapiens) (UniProt Q9P289); assay: Inhibition of MST4 Lys1 labeling site in human A-375 cells at 0.5 uM by KiNativ Profiling analysis relative to control
[4] = biological target: T2, Mitogen-activated protein kinase 13 (Homo sapiens) (UniProt O15264); assay: Inhibition of p38 delta Lys2 labeling site in human A-375 cells at 0.05 uM by KiNativ Profiling analysis relative to control
T2 sequence (whole entry): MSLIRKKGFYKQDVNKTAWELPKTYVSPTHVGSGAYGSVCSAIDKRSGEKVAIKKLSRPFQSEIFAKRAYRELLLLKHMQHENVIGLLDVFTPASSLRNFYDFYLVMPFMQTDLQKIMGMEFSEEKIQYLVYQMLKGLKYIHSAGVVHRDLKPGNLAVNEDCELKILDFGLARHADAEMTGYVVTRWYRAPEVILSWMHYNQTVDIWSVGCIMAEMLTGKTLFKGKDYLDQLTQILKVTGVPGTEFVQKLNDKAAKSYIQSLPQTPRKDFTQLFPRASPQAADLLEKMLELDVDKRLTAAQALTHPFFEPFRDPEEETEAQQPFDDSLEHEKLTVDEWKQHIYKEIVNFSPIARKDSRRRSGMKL

[5] = biological target: Serine/threonine-protein kinase tousled-like 2 (Homo sapiens) (UniProt Q86UE8); assay: Inhibition of TLK2 Lys1 labeling site in human A-375 cells at 5 uM by KiNativ Profiling analysis relative to control
[6] = biological target: Serine/threonine-protein kinase Nek7 (Homo sapiens) (UniProt Q8TDX7); assay: Inhibition of NEK7 Lys1 labeling site in human A-375 cells at 0.5 uM by KiNativ Profiling analysis relative to control
[7] = biological target: Ribosomal protein S6 kinase alpha-3 (Homo sapiens) (UniProt P51812); assay: Inhibition of RSK2 domain2 Lys2 labeling site in human A-375 cells at 5 uM by KiNativ Profiling analysis relative to control
Procedure, shortened: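 Live A375 melanoma cells treated with compound at 5 or 0.5 μM, then lysed. Lysate kinases were labeled with a lysine-reactive ATP or ADP-biotin probe. Inhibition was read as protection of labeling sites from the probe.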

[8] = biological target: eIF-2-alpha kinase GCN2 (Homo sapiens) (UniProt Q9P2K8); assay: Inhibition of GCN2 domain2 Lys2 labeling site in human A-375 cells at 5 uM by KiNativ Profiling analysis relative to control
[9] = biological target: T3, Dual specificity mitogen-activated protein kinase kinase 3 (Homo sapiens) (UniProt P46734); assay: Inhibition of MAP2K3 Lys2 labeling site in human A-375 cells at 0.05 uM by KiNativ Profiling analysis relative to control
T3 sequence (whole entry): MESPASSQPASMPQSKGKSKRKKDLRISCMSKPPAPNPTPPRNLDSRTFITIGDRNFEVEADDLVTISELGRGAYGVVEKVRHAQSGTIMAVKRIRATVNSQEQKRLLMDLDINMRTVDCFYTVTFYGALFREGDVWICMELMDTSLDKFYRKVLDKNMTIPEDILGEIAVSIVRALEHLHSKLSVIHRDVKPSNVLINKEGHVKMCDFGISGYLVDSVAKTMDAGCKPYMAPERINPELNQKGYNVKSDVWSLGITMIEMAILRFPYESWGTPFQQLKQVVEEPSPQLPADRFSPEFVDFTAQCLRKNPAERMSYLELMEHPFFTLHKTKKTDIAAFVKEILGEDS

[10] = biological target: Cyclin-dependent kinase 11B (Homo sapiens) (UniProt P21127); assay: Inhibition of PITSLRE Lys2 labeling site in human A-375 cells at 0.05 uM by KiNativ Profiling analysis relative to control
Ephrin type-A receptor 2 = Ephrin type-A receptor 2 (Homo sapiens, UniProt P29317); assay: Inhibition of EphA2 ACT labeling site in human Huh-7 cells at 1 uM by KiNativ Profiling analysis relative to control
Sequence of Ephrin type-A receptor 2 (P29317 whole entry): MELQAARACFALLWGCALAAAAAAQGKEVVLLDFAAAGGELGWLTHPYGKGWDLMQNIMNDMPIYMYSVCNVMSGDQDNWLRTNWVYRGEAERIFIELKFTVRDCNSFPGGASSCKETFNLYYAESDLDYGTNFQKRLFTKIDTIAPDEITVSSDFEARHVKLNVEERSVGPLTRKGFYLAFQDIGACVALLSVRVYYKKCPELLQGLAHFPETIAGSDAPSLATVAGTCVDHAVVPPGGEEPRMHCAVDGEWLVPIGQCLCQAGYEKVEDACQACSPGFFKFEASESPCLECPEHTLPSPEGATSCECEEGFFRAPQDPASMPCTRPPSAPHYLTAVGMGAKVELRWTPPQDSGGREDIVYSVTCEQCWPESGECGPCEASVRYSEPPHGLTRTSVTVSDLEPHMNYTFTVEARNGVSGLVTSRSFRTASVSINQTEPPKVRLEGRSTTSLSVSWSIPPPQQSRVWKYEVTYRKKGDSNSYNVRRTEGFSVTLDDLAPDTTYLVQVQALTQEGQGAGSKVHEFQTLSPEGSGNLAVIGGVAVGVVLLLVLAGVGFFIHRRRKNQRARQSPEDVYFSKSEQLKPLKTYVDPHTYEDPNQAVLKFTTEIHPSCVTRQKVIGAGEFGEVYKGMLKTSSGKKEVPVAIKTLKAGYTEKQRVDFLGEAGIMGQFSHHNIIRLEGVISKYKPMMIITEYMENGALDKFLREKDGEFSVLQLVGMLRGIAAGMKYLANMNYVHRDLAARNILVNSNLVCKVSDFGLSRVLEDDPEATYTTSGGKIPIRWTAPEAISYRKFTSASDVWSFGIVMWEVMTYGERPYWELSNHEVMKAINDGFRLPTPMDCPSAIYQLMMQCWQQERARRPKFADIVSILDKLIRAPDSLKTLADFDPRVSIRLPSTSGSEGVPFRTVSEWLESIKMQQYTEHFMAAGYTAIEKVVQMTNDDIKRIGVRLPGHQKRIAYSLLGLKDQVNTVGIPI

Sequence of Cyclin-dependent kinase 11B (Homo sapiens) (P21127 whole entry): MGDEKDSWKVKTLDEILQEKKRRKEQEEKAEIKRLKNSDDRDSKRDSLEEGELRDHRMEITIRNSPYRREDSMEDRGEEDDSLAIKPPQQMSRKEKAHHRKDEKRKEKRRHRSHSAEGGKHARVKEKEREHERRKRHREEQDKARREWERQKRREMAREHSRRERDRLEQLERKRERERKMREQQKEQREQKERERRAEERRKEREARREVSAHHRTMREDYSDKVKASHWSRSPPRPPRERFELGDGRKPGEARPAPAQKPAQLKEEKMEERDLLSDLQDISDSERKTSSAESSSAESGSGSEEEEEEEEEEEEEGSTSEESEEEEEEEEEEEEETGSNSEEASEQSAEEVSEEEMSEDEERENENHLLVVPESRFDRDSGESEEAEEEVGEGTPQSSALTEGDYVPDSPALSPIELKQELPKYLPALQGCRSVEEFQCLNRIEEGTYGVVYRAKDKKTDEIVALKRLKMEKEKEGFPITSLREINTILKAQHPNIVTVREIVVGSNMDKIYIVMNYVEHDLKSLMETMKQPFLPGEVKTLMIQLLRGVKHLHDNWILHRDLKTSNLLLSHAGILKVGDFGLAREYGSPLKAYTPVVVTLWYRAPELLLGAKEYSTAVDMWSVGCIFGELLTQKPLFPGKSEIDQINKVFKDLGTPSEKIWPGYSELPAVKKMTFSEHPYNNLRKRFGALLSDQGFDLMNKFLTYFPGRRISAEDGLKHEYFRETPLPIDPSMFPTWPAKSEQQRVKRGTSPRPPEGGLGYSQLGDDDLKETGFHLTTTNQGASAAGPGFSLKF
Sequence of eIF-2-alpha kinase GCN2 (Homo sapiens) (Q9P2K8 whole entry, the tested form may be a part): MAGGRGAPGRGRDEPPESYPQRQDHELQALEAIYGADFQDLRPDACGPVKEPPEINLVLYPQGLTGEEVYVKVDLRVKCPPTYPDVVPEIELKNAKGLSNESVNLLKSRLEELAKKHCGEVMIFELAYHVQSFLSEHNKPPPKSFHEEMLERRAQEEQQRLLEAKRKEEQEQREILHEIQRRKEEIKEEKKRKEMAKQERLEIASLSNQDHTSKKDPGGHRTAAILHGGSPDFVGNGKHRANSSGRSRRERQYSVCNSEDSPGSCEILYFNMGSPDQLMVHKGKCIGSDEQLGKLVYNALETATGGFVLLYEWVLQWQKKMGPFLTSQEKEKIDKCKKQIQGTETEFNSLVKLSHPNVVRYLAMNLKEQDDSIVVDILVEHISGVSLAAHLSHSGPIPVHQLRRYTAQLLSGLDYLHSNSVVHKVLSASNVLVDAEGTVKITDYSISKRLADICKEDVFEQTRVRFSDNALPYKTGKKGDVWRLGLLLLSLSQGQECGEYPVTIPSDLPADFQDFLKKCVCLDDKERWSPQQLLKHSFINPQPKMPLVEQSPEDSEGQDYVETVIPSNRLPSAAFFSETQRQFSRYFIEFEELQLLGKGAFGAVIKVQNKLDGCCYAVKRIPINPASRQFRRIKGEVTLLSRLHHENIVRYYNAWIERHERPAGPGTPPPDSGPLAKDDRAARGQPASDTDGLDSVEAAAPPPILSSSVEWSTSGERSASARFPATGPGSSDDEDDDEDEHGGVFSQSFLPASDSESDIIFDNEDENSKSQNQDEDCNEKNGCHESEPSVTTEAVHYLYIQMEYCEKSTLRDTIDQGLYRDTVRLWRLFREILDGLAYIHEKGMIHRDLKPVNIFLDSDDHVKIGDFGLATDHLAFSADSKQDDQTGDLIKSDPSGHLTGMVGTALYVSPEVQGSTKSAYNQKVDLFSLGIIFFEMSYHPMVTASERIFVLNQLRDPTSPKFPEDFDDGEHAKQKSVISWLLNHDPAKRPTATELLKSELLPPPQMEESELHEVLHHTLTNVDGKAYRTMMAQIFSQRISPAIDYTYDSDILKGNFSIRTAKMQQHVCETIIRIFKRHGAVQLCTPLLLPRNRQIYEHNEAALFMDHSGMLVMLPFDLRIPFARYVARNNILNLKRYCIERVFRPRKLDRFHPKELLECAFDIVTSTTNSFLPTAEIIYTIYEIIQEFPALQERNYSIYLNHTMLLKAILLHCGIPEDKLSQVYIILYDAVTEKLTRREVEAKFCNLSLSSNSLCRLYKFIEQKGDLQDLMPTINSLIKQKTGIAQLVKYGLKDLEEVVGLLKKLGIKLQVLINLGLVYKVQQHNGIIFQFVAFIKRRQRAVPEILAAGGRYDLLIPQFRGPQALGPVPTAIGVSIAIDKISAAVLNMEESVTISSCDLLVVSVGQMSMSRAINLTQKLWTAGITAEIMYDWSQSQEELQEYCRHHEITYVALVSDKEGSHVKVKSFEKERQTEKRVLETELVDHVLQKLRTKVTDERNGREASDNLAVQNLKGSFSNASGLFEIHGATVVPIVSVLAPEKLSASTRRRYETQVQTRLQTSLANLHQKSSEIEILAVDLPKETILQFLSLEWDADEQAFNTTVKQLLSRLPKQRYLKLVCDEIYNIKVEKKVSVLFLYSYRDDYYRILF
Sequence of Serine/threonine-protein kinase tousled-like 2 (Homo sapiens) (Q86UE8 whole entry, looked up): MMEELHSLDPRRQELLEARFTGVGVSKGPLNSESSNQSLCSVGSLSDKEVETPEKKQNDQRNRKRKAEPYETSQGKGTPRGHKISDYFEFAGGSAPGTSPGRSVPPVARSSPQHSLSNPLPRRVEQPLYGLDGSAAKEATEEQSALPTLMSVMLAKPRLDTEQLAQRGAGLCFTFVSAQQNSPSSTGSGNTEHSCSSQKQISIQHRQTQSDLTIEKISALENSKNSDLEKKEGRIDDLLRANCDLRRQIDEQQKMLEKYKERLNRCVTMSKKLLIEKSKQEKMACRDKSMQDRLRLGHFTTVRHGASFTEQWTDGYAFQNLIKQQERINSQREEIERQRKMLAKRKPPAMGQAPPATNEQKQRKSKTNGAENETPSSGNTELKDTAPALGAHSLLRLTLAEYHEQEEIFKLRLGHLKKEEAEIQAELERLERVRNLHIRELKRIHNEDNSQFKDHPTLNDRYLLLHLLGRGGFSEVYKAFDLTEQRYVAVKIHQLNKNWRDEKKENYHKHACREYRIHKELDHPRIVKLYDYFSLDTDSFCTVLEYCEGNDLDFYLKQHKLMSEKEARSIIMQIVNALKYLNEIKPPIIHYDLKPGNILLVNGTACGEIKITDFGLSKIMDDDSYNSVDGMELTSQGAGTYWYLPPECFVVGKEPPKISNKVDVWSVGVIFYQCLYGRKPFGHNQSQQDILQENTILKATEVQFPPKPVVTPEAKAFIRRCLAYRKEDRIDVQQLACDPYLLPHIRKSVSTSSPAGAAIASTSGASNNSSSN
Sequence of Serine/threonine-protein kinase 26 (Homo sapiens) (Q9P289 2-416 limits assumed): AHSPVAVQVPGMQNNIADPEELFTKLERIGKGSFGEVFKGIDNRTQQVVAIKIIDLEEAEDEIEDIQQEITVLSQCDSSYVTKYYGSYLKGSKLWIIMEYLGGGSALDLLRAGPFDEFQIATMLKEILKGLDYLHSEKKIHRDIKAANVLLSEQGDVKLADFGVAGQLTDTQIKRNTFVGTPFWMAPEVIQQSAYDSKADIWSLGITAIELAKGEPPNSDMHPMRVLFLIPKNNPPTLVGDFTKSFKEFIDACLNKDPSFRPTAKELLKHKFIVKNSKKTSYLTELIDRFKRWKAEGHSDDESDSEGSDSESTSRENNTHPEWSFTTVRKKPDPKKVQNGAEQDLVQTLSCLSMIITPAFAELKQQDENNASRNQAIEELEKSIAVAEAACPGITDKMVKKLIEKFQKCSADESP
Sequence of Serine/threonine-protein kinase Nek7 (Homo sapiens) (Q8TDX7 whole entry, looked up, the tested form may be a part): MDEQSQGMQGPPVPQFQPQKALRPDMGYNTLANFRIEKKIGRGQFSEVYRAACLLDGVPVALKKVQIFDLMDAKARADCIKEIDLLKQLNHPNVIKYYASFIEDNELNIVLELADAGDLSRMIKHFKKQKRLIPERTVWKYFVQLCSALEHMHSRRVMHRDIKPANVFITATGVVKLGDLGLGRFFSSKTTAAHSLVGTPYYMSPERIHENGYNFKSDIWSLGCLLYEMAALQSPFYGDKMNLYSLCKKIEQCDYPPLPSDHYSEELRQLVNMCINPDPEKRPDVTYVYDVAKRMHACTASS

## CCN1CCN(Cc2ccc(NC(=O)c3ccc(C)c(/C=C/c4cnc5[nH]ccc5c4OC)c3)cc2C(F)(F)F)CC1
[1]
  inhibition: > 98%
[2]
  inhibition: 37.1%
[3]
  inhibition: 2.8%
[4]
  inhibition: 24.3%
[5]
  inhibition: 27.5%
[6]
  inhibition: 7.8%
[7]
  inhibition: 23.7%
[8]
  inhibition: 83.3%
[9]
  inhibition: 2.6%
[10]
  inhibition: -3.9%

## CCN1CCN(Cc2ccc(NC(=O)c3ccc(C)c(Oc4ccnc5[nH]ccc45)c3)cc2C(F)(F)F)CC1
[1]
  inhibition: > 98%
[2]
  inhibition: 42.8%
[3]
  inhibition: -0.4%
[4]
  inhibition: 64.9%
[5]
  inhibition: 17.7%
Ephrin type-A receptor 2
  inhibition: 16.1%
[6]
  inhibition: -0.5%
[7]
  inhibition: 14.4%
[8]
  inhibition: 44.3%
[9]
  inhibition: 12.6%
[10]
  inhibition: -4.6%

## CNc1cc(Oc2cc(C(=O)Nc3cc(N4CCN(C)CC4)cc(C(F)(F)F)c3)ccc2C)ncn1
Ephrin type-A receptor 2
  inhibition: 69.2%
